From ChEMBL document CHEMBL3616436, “Synthesis, cytotoxicity and antimicrobial activity of thiourea derivatives incorporating 3-(trifluoromethyl)phenyl moiety” (Eur J Med Chem, 2015)
In brackets after ≈: the same amount, converted by molar mass. Activity calls are given as the source filed them. No cut-off for these calls is given here.

Key:
[1] = Cytotoxicity against human MT4 cells; format: cell-based
[2] = system: Vesicular stomatitis virus; test: Antiviral activity against Vesicular stomatitis virus ATCC VR 1540 infected in African green monkey Vero 76 cells assessed as reduction of virus-plaque formation after 2 days by crystal violet staining; format: functional, organism-based; conditions: ATCC VR 1540, Vero, 48 h
[3] = system: Human immunodeficiency virus 1; test: Antiviral activity against HIV1 3B infected in human MT4 cells assessed as protection against virus-induced cytopathogenicity by MTT assay; format: functional, organism-based; conditions: Human immunodeficiency virus 1, 3B
[4] = system: Yellow fever virus; test: Antiviral activity against Yellow fever virus 17D infected in BHK cells assessed as protection against virus-induced cytopathogenicity after 3 to 4 days by MTT assay; format: functional, cell-based
[5] = system: Mammalian orthoreovirus 1; test: Antiviral activity against Reovirus type-1 ATCC VR-214 infected in BHK cells assessed as protection against virus-induced cytopathogenicity after 3 to 4 days by MTT assay; format: functional, cell-based; conditions: Mammalian orthoreovirus 1, ATCC VR-214, BHK
Summary of the method: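 Cells seeded in 96-well plates (BHK 5x10^4, MDBK 3x10^4 cells/well), grown overnight to confluence, infected at m.o.i. 0.01 (BHK for Reo-1, MDBK for BVDV); serial compound dilutions in maintenance medium with 0.5% inactivated FBS added after 1 h; viability by MTT after 3–4 days at 37°C; EC50 for 50% protection by linear regression.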

[6] = system: Vaccinia virus; test: Antiviral activity against Human Vaccinia virus ATCC VR-1549 infected in African green monkey Vero 76 cells assessed as reduction of virus-plaque formation after 3 days by crystal violet staining; format: functional, organism-based; conditions: Orthopoxvirus vaccinia, ATCC VR-1549, Vero, 72 h
[7] = system: Staphylococcus aureus; test: Antimicrobial activity against Staphylococcus aureus ATCC 6538 at 400 ug after 18 hrs by disc-diffusion method; format: functional; conditions: ATCC 6538, 18 h, read-out: IZ
Summary of the method: (§1)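 Disc diffusion on Mueller-Hinton II agar per CLSI; 9 mm paper discs loaded with 400 µg compound from DMSO solution, dried, placed on agar; growth inhibition zone diameter read after 18 h at 35°C.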

[8] = system: Staphylococcus epidermidis; test: Antimicrobial activity against Staphylococcus epidermidis ATCC 35984 at 400 ug after 18 hrs by disc-diffusion method; format: functional; summary of the method: as §1
[9] = system: Bacillus subtilis; test: Antimicrobial activity against Bacillus subtilis ATCC 6633 at 400 ug after 18 hrs by disc-diffusion method; format: functional; conditions: ATCC 6633, 18 h, read-out: IZ; summary of the method: as §1
[10] = system: Micrococcus luteus; test: Antimicrobial activity against Micrococcus luteus ATCC 9341 at 400 ug after 18 hrs by disc-diffusion method; format: functional; summary of the method: as §1
[11] = system: Staphylococcus aureus; test: Antimicrobial activity against Staphylococcus aureus NCTC 4163 after 18 hrs by twofold serial microdilution method; format: functional; conditions: NCTC 4163, 18 h
[12] = system: Staphylococcus aureus; test: Antimicrobial activity against Staphylococcus aureus ATCC 25923 after 18 hrs by twofold serial microdilution method; format: functional; conditions: ATCC 25923, 18 h
[13] = system: Staphylococcus epidermidis; test: Antimicrobial activity against Staphylococcus epidermidis ATCC 12228 after 18 hrs by twofold serial microdilution method; format: functional; conditions: ATCC 12228, 18 h
[14] = system: Staphylococcus epidermidis; test: Antimicrobial activity against Staphylococcus epidermidis ATCC 35984 after 18 hrs by twofold serial microdilution method; format: functional; conditions: ATCC 35984, 18 h
[15] = system: Staphylococcus aureus; test: Antimicrobial activity against hospital methicillin-resistant Staphylococcus aureus 53/05 after 18 hrs by twofold serial microdilution method; format: functional; conditions: 53/05, 18 h
Summary of the method: (§2)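 Twofold serial microdilution in Mueller-Hinton broth. Compound stock was made in DMSO and diluted in sterile water. Tested range was 0.125–512 µg/mL. Final inoculum was 10^5 CFU/mL. Plates were incubated 18 h at 35 °C. MIC is the lowest concentration preventing visible growth.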

[16] = system: Staphylococcus aureus; test: Antimicrobial activity against hospital methicillin-resistant Staphylococcus aureus 54/05 after 18 hrs by twofold serial microdilution method; format: functional; conditions: 54/05, 18 h; summary of the method: as §2
[17] = system: Staphylococcus aureus; test: Antimicrobial activity against hospital methicillin-resistant Staphylococcus aureus 57/05 after 18 hrs by twofold serial microdilution method; format: functional; conditions: 57/05, 18 h; summary of the method: as §2
[18] = system: Staphylococcus aureus; test: Antimicrobial activity against hospital methicillin-resistant Staphylococcus aureus 80/05 after 18 hrs by twofold serial microdilution method; format: functional; conditions: 80/05, 18 h; summary of the method: as §2
[19] = system: Staphylococcus epidermidis; test: Antimicrobial activity against hospital methicillin-resistant Staphylococcus epidermidis 16/04 after 18 hrs by twofold serial microdilution method; format: functional; conditions: 16/04, 18 h; summary of the method: as §2
[20] = system: Staphylococcus epidermidis; test: Antimicrobial activity against hospital methicillin-resistant Staphylococcus epidermidis 31/04 after 18 hrs by twofold serial microdilution method; format: functional; conditions: 31/04, 18 h; summary of the method: as §2
[21] = system: Staphylococcus epidermidis; test: Antimicrobial activity against hospital methicillin-resistant Staphylococcus epidermidis 62/04 after 18 hrs by twofold serial microdilution method; format: functional; conditions: 62/04, 18 h; summary of the method: as §2
[22] = system: Staphylococcus epidermidis; test: Antimicrobial activity against hospital methicillin-resistant Staphylococcus epidermidis 63/04 after 18 hrs by twofold serial microdilution method; format: functional; conditions: 63/04, 18 h; summary of the method: as §2
[23] = system: Staphylococcus epidermidis; test: Antimicrobial activity against hospital methicillin-resistant Staphylococcus epidermidis 76/04 after 18 hrs by twofold serial microdilution method; format: functional; conditions: 76/04, 18 h; summary of the method: as §2
[24] = system: Staphylococcus epidermidis; test: Antimicrobial activity against hospital methicillin-resistant Staphylococcus epidermidis 151/04 after 18 hrs by twofold serial microdilution method; format: functional; conditions: 151/04, 18 h; summary of the method: as §2
[25] = system: Staphylococcus aureus; test: Ratio of ciprofloxacin MIC to compound MIC for hospital methicillin-resistant Staphylococcus aureus 54/05 after 18 hrs by twofold serial microdilution method; format: functional
Summary of the method: (§3)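 Ratio of MICs for ciprofloxacin and test agent, each from twofold serial broth microdilution in Mueller-Hinton broth following CLSI guidelines. DMSO stock was diluted in sterile water to 0.125–512 µg/mL, with a final inoculum of 10^5 CFU/mL.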

[26] = system: Staphylococcus aureus; test: Ratio of ciprofloxacin MIC to compound MIC for hospital methicillin-resistant Staphylococcus aureus 57/05 after 18 hrs by twofold serial microdilution method; format: functional; summary of the method: as §3
[27] = system: Staphylococcus aureus; test: Ratio of ciprofloxacin MIC to compound MIC for hospital methicillin-resistant Staphylococcus aureus 81/05 after 18 hrs by twofold serial microdilution method; format: functional; summary of the method: as §3
[28] = system: Staphylococcus aureus; test: Ratio of ciprofloxacin MIC to compound MIC for hospital methicillin-resistant Staphylococcus aureus 522/11 after 18 hrs by twofold serial microdilution method; format: functional; summary of the method: as §3
[29] = system: Staphylococcus epidermidis; test: Ratio of ciprofloxacin MIC to compound MIC for hospital methicillin-resistant Staphylococcus epidermidis […]/[…] after 18 hrs by twofold serial microdilution method; format: functional, 16/04
[30] = system: Staphylococcus epidermidis; test: Ratio of ciprofloxacin MIC to compound MIC for hospital methicillin-resistant Staphylococcus epidermidis 23/04 after 18 hrs by twofold serial microdilution method; format: functional; summary of the method: as §3
[31] = system: Staphylococcus epidermidis; test: Ratio of ciprofloxacin MIC to compound MIC for hospital methicillin-resistant Staphylococcus epidermidis 63/04 after 18 hrs by twofold serial microdilution method; format: functional; summary of the method: as §3
[32] = system: Staphylococcus epidermidis; test: Ratio of ciprofloxacin MIC to compound MIC for hospital methicillin-resistant Staphylococcus epidermidis 151/04 after 18 hrs by twofold serial microdilution method; format: functional; summary of the method: as §3
[33] = system: Mycobacterium tuberculosis; test: Antimycobacterial activity against drug-sensitive Mycobacterium tuberculosis Spec. 192; format: functional
Summary of the method: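 Classical test-tube successive-dilution method in Youmans' modification of Proskauer and Beck liquid medium with 10% bovine serum. Inoculum came from 14-day cultures. DMSO stock was 10 mg/mL, diluted geometrically in medium. Tubes were incubated at 37 °C. Concentrations tested were 3.1, 6.2, 12.5, 25, 50 and 100 µg/ml. MIC is the minimum concentration inhibiting growth relative to compound-free tubes.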

## FC(F)(F)c1cccc(NC(=S)Nc2ccc(Cl)cc2)c1
[1]
  CC50: 6.8 µM
[2]
  EC50: > 11 µM
[3]
  EC50: > 6.8 µM
[4]
  EC50: > 10 µM
[5]
  EC50: > 10 µM
[6]
  EC50: > 11 µM
[7]
  zone of inhibition at 400 µg/disc: 13 mm
[8]
  inhibition zone (IZ): inactive
[9]
  zone of inhibition at 400 µg/disc: 12 mm
[10]
  inhibition zone (IZ): inactive
[11]
  MIC: 8 µg/mL (≈ 24.2 µM)
[12]
  MIC: 8 µg/mL (≈ 24.2 µM)
[13]
  MIC: 8 µg/mL (≈ 24.2 µM)
[14]
  MIC: 4 µg/mL (≈ 12.1 µM)
[15]
  MIC: 16 µg/mL (≈ 48.4 µM)
[16]
  MIC: 16 µg/mL (≈ 48.4 µM)
[17]
  MIC: 16 µg/mL (≈ 48.4 µM)
[18]
  MIC: 16 µg/mL (≈ 48.4 µM)
[19]
  MIC: 16 µg/mL (≈ 48.4 µM)
[20]
  MIC: 16 µg/mL (≈ 48.4 µM)
[21]
  MIC: 16 µg/mL (≈ 48.4 µM)
[22]
  MIC: 16 µg/mL (≈ 48.4 µM)
[23]
  MIC: 8 µg/mL (≈ 24.2 µM)
[24]
  MIC: 8 µg/mL (≈ 24.2 µM)
[25]
  Ratio: 128
[26]
  Ratio: 128
[27]
  Ratio: 128
[28]
  Ratio: 128
[29]
  Ratio: 128
[30]
  Ratio: 128
[31]
  Ratio: 128
[32]
  Ratio: 128
[33]
  MIC: > 100 µg/mL

## Fc1ccc(NC(=S)Nc2cccc(C(F)(F)F)c2)cc1Cl
[1]
  CC50: 8 µM
[2]
  EC50: > 20 µM
[3]
  EC50: > 8 µM
[4]
  EC50: > 10 µM
[5]
  EC50: > 10 µM
[6]
  EC50: > 20 µM
[7]
  zone of inhibition at 400 µg/disc: 30 mm
[8]; ATCC 35984, 18 h, read-out: IZ
  zone of inhibition at 400 µg/disc: 27 mm
[9]
  zone of inhibition at 400 µg/disc: 30 mm
[10]; ATCC 9341, 18 h, read-out: IZ
  zone of inhibition at 400 µg/disc: 32 mm
[11]
  MIC: 1 µg/mL (≈ 2.87 µM)
[12]
  MIC: 1 µg/mL (≈ 2.87 µM)
[13]
  MIC: 2 µg/mL (≈ 5.73 µM)
[14]
  MIC: 2 µg/mL (≈ 5.73 µM)
[15]
  MIC: 1 µg/mL (≈ 2.87 µM)
[16]
  MIC: 1 µg/mL (≈ 2.87 µM)
[17]
  MIC: 1 µg/mL (≈ 2.87 µM)
[18]
  MIC: 0.25 µg/mL (≈ 0.717 µM)
[19]
  MIC: 1 µg/mL (≈ 2.87 µM)
[20]
  MIC: 1 µg/mL (≈ 2.87 µM)
[21]
  MIC: 0.5 µg/mL (≈ 1.43 µM)
[22]
  MIC: 0.5 µg/mL (≈ 1.43 µM)
[23]
  MIC: 0.25 µg/mL (≈ 0.717 µM)
[24]
  MIC: 2 µg/mL (≈ 5.73 µM)
[25]
  Ratio: 128
[26]
  Ratio: 128
[27]
  Ratio: 128
[28]
  Ratio: 128
[29]
  Ratio: 128
[30]
  Ratio: 128
[31]
  Ratio: 128
[32]
  Ratio: 128
[33]
  MIC: 50 µg/mL (≈ 143 µM)
